Exocytosis inh – LAMP-1 surface exposure blockers, TALL-104 cells – cell-based, flow cytometry, MLPCN library, primary screen; TALL-104 LAMP-1 surface exposure; cells stimulated with thapsigargin and PMA; inhibition, % at 10 µM; 0.66% of 360,000 active; AID 651702, 2012;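 active means inhibition above about 55%, limit read from the data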
Tb MetRS inh – T. brucei MetRS inhibitors, primary screen, biochemical, luminescence. inhibition, % at 11.9 µM. purified T. brucei MetRS, ATP depletion, Kinase-Glo luminescence. 0.4% of 360,000 active;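 active means inhibition above a per-plate cutoff of the control wells' mean inhibition plus 3 SD, cut at about 5.5% in these data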
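Dosing: 11.9 µM single point; system: parasite MetRS enzyme; technique: luminescence of leftover ATP; times: 15 min enzyme-compound preincubation, 2 h reaction, 10 min detection, 25 °C; replicates: each compound tested once; read-out basis: percent inhibition relative to median high and low control wells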
MC4R barr agon – MC4R agonists recruiting beta-arrestin, primary screen, cell-based, luminescence, agonist arm of biased-ligand search; U2OS MC4R beta-arrestin complementation; percent of melanotan II response, DMSO zero; activation, % at 8.9 µM; AID 540308, 2011; Melanocortin receptor 4 (Homo sapiens), P32245; 0.98% of 360,000 active;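 active means activation above a per-plate cutoff, the mean activation of sample wells on that plate plus 3 SD, cut at about 8% in these data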
hiPSC survival – enhancers of single-cell hiPSC survival, primary screen, ATPlite luminescence. survival enhancement, % at 20 µM. AID 602274, 2012. 0.044% of 360,000 active. 100% = ROCK inhibitor wells, 0% = DMSO; in the data active means survival enhancement above about 18%;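 further: cells exposed to compounds for 16 hours before the ATP read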
MC4R antag cAMP – MC4R antagonists of cAMP signaling, primary screen, cell-based, TR-FRET, antagonist arm of biased-ligand search. Melanocortin receptor 4 (Homo sapiens), P32245. MC4R-expressing cells, MTII-stimulated cAMP, LANCE TR-FRET. inhibition, % at 6.5 µM. 0.48% of 360,000 active. AID 540295, 2011;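 active means inhibition above its plate's cutoff, the mean of tested wells on that plate plus 3 SD, cut at about 29% in these data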
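System: U2OS cells stably expressing human melanocortin 4 receptor (MC4R). Reagent: Melanotan II challenge after compound preincubation. Doses: 6.5 µM. Times: 30-min compound, 1-h challenge, 1-h detection, room temperature. Measured by: TR-FRET with Eu-cAMP and labeled anti-cAMP, 671 nm. Replicates: singlicate.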
ABCB6 inh 2 – ABCB6 transporter inhibitors, primary screen, K562-ABCB6 cells, flow cytometry, MLPCN library; K562-ABCB6 porphyrin accumulation, 1 h; active compounds read low; fluorescence ratio to DMSO, % at 10 µM; 0.19% of 360,000 active; AID 602162, 2011;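 active means fluorescence ratio to DMSO below 75%, the collection mean minus 3 SD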;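 further: signal is porphyrin accumulated inside mitochondria; lower ratio means ABCB6 inhibition with less porphyrin fluorescence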
Target sequence (Q9NP58 whole entry, looked up): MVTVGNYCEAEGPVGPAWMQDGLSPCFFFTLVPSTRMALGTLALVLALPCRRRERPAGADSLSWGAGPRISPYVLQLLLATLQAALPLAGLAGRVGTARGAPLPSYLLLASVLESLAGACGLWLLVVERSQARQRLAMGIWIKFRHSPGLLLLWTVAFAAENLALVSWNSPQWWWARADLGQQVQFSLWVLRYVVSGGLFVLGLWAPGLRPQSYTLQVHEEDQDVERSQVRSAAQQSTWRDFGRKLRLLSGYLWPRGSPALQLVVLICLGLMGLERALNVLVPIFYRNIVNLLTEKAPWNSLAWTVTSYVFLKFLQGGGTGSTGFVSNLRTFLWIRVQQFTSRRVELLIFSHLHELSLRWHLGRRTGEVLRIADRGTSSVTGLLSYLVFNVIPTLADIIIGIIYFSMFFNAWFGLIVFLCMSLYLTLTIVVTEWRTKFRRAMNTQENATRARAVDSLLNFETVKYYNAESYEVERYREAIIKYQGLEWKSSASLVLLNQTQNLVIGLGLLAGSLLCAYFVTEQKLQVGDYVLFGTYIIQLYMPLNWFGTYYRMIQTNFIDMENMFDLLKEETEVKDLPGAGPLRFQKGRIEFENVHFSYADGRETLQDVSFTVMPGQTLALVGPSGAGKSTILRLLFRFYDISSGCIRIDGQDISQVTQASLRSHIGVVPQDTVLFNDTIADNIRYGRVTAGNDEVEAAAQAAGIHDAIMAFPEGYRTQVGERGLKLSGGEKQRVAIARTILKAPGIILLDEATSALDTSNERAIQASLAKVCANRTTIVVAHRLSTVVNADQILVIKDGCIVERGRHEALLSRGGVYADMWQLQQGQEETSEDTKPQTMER
U2OS cAMP counter – nonselective cAMP signaling inhibitors, parental cells, counter-screen for MC4R biased antagonist project, cell-based, TR-FRET, U2OS, forskolin, triplicate. LANCE TR-FRET. 26% of 1,600 active. AID 602193, 2012. shares compounds with MC4R antag cAMP. inhibition, % at 6.5 µM;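 active means mean inhibition over triplicates above the low-control well mean plus 3 SD, set per campaign, cut at about 13% in these data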;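 further: signal is single emission at 671 nm which falls as cellular cAMP rises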
MC4R cAMP antag – MC4R cAMP antagonists, retest, confirmation, cell-based, TR-FRET; shares compounds with MC4R antag cAMP; MC4R-expressing cells, MTII-stimulated cAMP; inhibition, % at 6.5 µM; 27% of 1,600 active; AID 602195, 2012; in the data active means inhibition above about 29%
Large screens that a line does not name were inactive (follow-up assays come after a bar, where shown). A selection: hits, their analogues and other compounds. The true share with any hit is near 2.6%.

CCOC(=O)C1CCN(Cc2ccc(OCc3ccccc3)c(OC)c2)CC1	none
COc1ccc(C(C(=O)NC2CCCCC2)N(C(=O)CCCC(=O)Nc2ccccn2)c2ccc3c(c2)OCCO3)cc1 (stereo unspecified)	MC4R antag cAMP 33.4 | U2OS cAMP counter inactive | MC4R cAMP antag inactive
O=C(CCS(=O)(=O)c1ccccc1)Nc1nnc(C(F)(F)F)s1	none
CC(C)N=C(N)N=C(N)Nc1ccc(Cl)cc1	none
CCCCOc1ccc(OCCNC(=O)C2CCCN2C(=O)Nc2ccccc2)cc1 (stereo unspecified)	none
CCN(CC)S(=O)(=O)c1ccc(N2CCOCC2)c(NC(=O)c2ccccc2F)c1	MC4R antag cAMP 30.4 | U2OS cAMP counter inactive | MC4R cAMP antag inactive
CNC1(C(N)=O)CCNCC1	none
O=C(Nc1nnc(C2CCCC2)s1)C1CCN(S(=O)(=O)c2ccc(Cl)cc2)CC1	MC4R antag cAMP 30 | U2OS cAMP counter inactive | MC4R cAMP antag inactive
COc1ccc(-c2noc(CN3CCOCC3)n2)cc1OC	none
N=C1CCCC1C(=S)SCCC(N)=O (stereo unspecified)	none
O=C(CCl)NNC(=O)c1c(O)c2ccccc2[nH]c1=O	MC4R antag cAMP 31 | U2OS cAMP counter inactive | MC4R cAMP antag inactive
Cc1ccc(-c2nn(-c3ccccc3)cc2NC(=O)CCl)cc1	MC4R antag cAMP 37 | U2OS cAMP counter inactive | MC4R cAMP antag 41
CC(C)C[C@@H](CNCC(=O)[C@H](CC(C)C)NC(=O)c1[nH]cnc1C(=O)N[C@H](CN)CC(C)C)NC(=O)c1nc[nH]c1C(=O)N[C@@H](CC(=O)O)C(=O)O	none
CCN(C(=O)COC(=O)c1ccc(S(=O)(=O)N2CCCc3ccccc32)cc1)C1CCS(=O)(=O)C1 (stereo unspecified)	MC4R antag cAMP 29.8 | U2OS cAMP counter inactive | MC4R cAMP antag inactive
Cc1ccc(Oc2ccccc2NC(=O)CSCC(=O)Nc2cc(C)on2)cc1	none
O=C(CS(=O)(=O)c1ccccc1)Nc1nnc(C(F)(F)F)s1	MC4R antag cAMP 32 | U2OS cAMP counter inactive | MC4R cAMP antag inactive
CCN1CCN(C(=O)c2cc(-c3cccnc3)nc3ccc(Br)cc23)CC1	none
O=S(=O)(NCC1CCCO1)c1cnc(Cl)c(Br)c1 (stereo unspecified)	MC4R antag cAMP 29 | U2OS cAMP counter 19 | MC4R cAMP antag 43
O=S(=O)(NCCC1CC1(Cl)Cl)c1ccc(Cl)cc1 (stereo unspecified)	none
CN(C)S(=O)(=O)c1ccc(N2CCCC2)c(C(=O)N2CCN(c3ccc([N+](=O)[O-])cc3)CC2)c1	MC4R antag cAMP 34 | U2OS cAMP counter inactive | MC4R cAMP antag inactive
CNC(=O)c1cc(Oc2ccc(NC(=O)Nc3ccc(Cl)c(C(F)(F)F)c3)cc2)ccn1	MC4R antag cAMP 47 (no result: Exocytosis inh) | U2OS cAMP counter inactive | MC4R cAMP antag 40
COc1cccc(OC)c1C(=O)NC(=O)Nc1c(C)cccc1C	MC4R antag cAMP 29 | U2OS cAMP counter inactive | MC4R cAMP antag inactive
COc1cccc(CN(C)C(=O)c2ccccc2SCC(=O)N2CCCC2)c1	none
COc1ccc(/C=C/C(=O)c2ccc([N+](=O)[O-])o2)cc1	MC4R antag cAMP 30.1 | U2OS cAMP counter inactive | MC4R cAMP antag inactive
CCOC(=O)Cc1csc(NC(=O)c2cccnc2)n1	none
CN(C(=O)COC(=O)CNC(=O)c1ccc(Cl)cc1Cl)c1ccccc1	MC4R antag cAMP 30 | U2OS cAMP counter inactive | MC4R cAMP antag inactive
Cc1ccc(C(=O)O)cc1NC(=O)Nc1ccc2c(c1)OCO2	MC4R antag cAMP 30 | U2OS cAMP counter inactive | MC4R cAMP antag inactive
CCOc1ccc2c(ccc(/C=C/c3cc(C)c4cccnc4c3O)[n+]2C)c1	MC4R antag cAMP 50 | U2OS cAMP counter inactive | MC4R cAMP antag 38
COc1ccc(CCN(C)C(=O)C2CCCN(C3CCN(Cc4ccccc4)CC3)C2)cc1OC (stereo unspecified)	none
Cc1ccc(S(=O)(=O)NC2CCCc3ccccc32)cc1C (stereo unspecified)	MC4R antag cAMP 31 | U2OS cAMP counter inactive | MC4R cAMP antag inactive
COc1ccc(N2CCN(C(CNC(=O)C(=O)NCc3ccc4c(c3)OCO4)c3ccco3)CC2)cc1 (stereo unspecified)	MC4R antag cAMP 29.0 | U2OS cAMP counter inactive | MC4R cAMP antag inactive
Cc1cc(SCC(=O)N/N=C/c2ccco2)nc2ccccc12	MC4R antag cAMP 29 | U2OS cAMP counter inactive | MC4R cAMP antag inactive
COc1ccc(N2C(=O)C(CN3CCN(C)CC3)C2c2ccccc2)cc1 (stereo unspecified)	none
COc1ccc(OC)c(NC(=O)C(=O)NCc2ccncc2)c1	none
CCn1nc(C)cc1-c1nnc(Sc2ncc([N+](=O)[O-])s2)n1C	MC4R antag cAMP 46 | U2OS cAMP counter 28 | MC4R cAMP antag 58
CCCCCCN1CCN(C2CN(Cc3cn(Cc4ccccc4)nn3)S(=O)(=O)C2)CC1 (stereo unspecified)	none (no result: MC4R barr agon, MC4R antag cAMP)
CC(C)Sc1cc(Cl)nc(NC(=O)Nc2ccccc2)n1	MC4R antag cAMP 31 | U2OS cAMP counter 17 | MC4R cAMP antag 39
COc1ccc(-n2c(C)nnc2SCC(=O)N2CCOCC2)cc1	none
COc1ccc(-n2c(CN3CCN(c4ccccn4)CC3)nc3ccc([N+](=O)[O-])cc3c2=O)c(OC)c1	MC4R antag cAMP 38 | U2OS cAMP counter inactive | MC4R cAMP antag inactive
CCOC(=O)CCC(=O)Nc1ccc(S(=O)(=O)N2CCc3ccccc32)cc1	MC4R antag cAMP 31.9 | U2OS cAMP counter inactive | MC4R cAMP antag inactive
O=C1c2ccccc2C(=O)N1C/C=C/c1ccccc1	none
